# Bioassay records from PubChem BioAssay.
# FXN GAA850 act: frataxin GAA850 promoter activation; HEK293 lucGAA850 FXN promoter luciferase reporter, 24 h; percent of 10 µM SAHA response; activation, % at 6 µM; 360,000 compounds, 0.56% hits;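 active = activation above the average of all compounds screened plus 3 SD, cutoff fixed separately per campaign, cut at about 7.5% in these data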;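 note: 0% = DMSO wells and 100% = 10 µM SAHA wells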
# AHR act: human AHR activation | 320,000 compounds, 2.5% hits | activation, % at 5 µM | AID 2796 | AHR-responsive luciferase reporter cells, luminescence | P35869; in the data active = activation above about 47%;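 note: 0% = vehicle wells and 100% = reference agonist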
# JMJD2C inh: blocks human GASC-1 demethylase activity. Q9H3R0. GST-JMJD2C(1-420) H3K9me3 demethylation, DELFIA europium. inhibition, % at 2.35 µM. 330,000 compounds, 0.069% hits. AID 2099;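 active = more than half of a compound's replicate wells show inhibition beyond 50%, single wells judged on their own value; inconclusive = some, but no more than half, of replicates pass 50% inhibition; inactive = no replicate passes 50% inhibition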;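 note: signal counts dimethyl H3K9 product captured on neutravidin plate; 0% = median of DMSO wells and 100% = 0.3 times that DMSO median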
# Target sequence (Q9H3R0 1-420 limits assumed): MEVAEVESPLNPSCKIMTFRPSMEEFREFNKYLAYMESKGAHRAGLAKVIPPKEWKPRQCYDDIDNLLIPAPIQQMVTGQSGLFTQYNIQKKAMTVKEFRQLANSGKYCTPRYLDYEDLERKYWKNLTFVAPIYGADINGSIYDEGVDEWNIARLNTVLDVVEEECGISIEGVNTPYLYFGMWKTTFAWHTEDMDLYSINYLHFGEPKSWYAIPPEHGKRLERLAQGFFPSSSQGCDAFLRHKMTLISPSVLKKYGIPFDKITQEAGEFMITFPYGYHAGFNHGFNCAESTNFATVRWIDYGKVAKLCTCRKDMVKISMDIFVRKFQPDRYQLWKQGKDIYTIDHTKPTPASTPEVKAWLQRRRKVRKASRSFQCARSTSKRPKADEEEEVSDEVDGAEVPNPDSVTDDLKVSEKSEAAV
# SR-BI DiI inh: inhibitors of mouse SR-BI mediated HDL lipid uptake; Q61009; ldlA[mSR-BI] CHO cells, DiI-HDL uptake fluorescence, 3 h; inhibition, % at 12.5 µM; 320,000 compounds, 0.96% hits; AID 488896;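 active = mean replicate inhibition of at least 70% and a set share of replicates each scoring 70 or more; inconclusive = meets just one of the two criteria; inactive = fails both criteria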;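 note: 0% = median of neutral control wells and 100% = median of positive control wells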
# SR-BI uptake up: enhances SR-BI lipid uptake from DiI-HDL; CHO ldlA[mSR-BI] cells, DiI-HDL uptake fluorescence, 3 h; 100 = double the neutral-control signal; activation, % at 12.5 µM; 320,000 compounds, 0.096% hits; AID 504775;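 active = mean replicate activation of at least 60% and every replicate at or above 60%; inconclusive = mean or all-replicate condition met, but not both; inactive = mean below 60% and not all replicates reaching 60%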;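 note: 0% = median plate neutral-control signal and 100% = twice that signal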
#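 Material: SR-BI-overexpressing, LDLR-lacking CHO cells; schedule: compound exposure 3 h, 37 °C; reagent: DiI-labelled HDL at 10 µg/mL final; technique: bottom-read fluorescence, 550/595 nm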
# AHR act confirm: human AHR activation, confirmation. shares compounds with AHR act. human cells, AHR-responsive luciferase reporter, luminescence. activation, % at 9 µM. 2,300 compounds, 87% hits. AID 2845; in the data active = activation above about 49%;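 note: HepG2 hepatoma cells carrying a DRE-driven firefly luciferase reporter; 0% = vehicle wells and 100% = reference agonist wells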
# PXR act counter: counter-screen for AHR activators: human PXR activators | shares compounds with AHR act | cell-based PXR reporter, luciferase luminescence | activation, % at 11.6 µM | 2,300 compounds, 88% hits | AID 434939; in the data active = activation above about 11%;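 note: human hepatoma DPX-2 cells expressing full-length human PXR; 0% = DMSO and 100% = reference agonist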
# Numbers without * were called inactive; ? = inconclusive; · = not tested or not shown. Compounds with a hit are over-represented: about 3.7% of the library has one in this group of screens.
SMILES,FXN GAA850 act,AHR act,JMJD2C inh,SR-BI DiI inh,SR-BI uptake up,AHR act confirm,PXR act counter
COc1ccccc1-n1cc(-c2ccc(C)cc2)[nH]c1=S,-3.1,109.0*,-6.2,17.8,-17.8,87.3*,97.0*
Oc1ccc2ccc3[nH]cnc3c2c1,3.4,80.2*,-5.7,9.9,-9.9,37.2,21.8*
Cc1cc(NC(=O)CSCC(=O)Nc2cc(C(F)(F)F)ccc2N2CCOCC2)no1,0.7,-0.2,-8.7,-5.1,5.1,·,·
O=C1COCC(=O)N1CCc1c[nH]c2ccccc12,0.7,83.2*,-19.2,-14.0,14.0,108.2*,12.0*
COc1cc(C(=O)N(C)CCOc2ccc(C)cc2)ccc1OC1CCN(C(C)=O)CC1,1.3,-2.9,2.8,1.6,-1.6,·,·
O=C(CN1C(=O)NC2(CCCC2)C1=O)Nc1ccccc1N1CCCCC1,0.8,-1.0,-2.2,4.0,-4.0,·,·
CCOc1cc(C(=O)Nc2ccccc2F)cc(Br)c1OCC,1.2,5.7,-32.0,51.9,-51.9,·,·
COc1ccc(CNC(=O)COc2cc(=O)n(C)c3ccccc23)cc1,-1.9,10.2,5.3,-17.9,17.9,·,·
COc1ccc(OCC(O)CNC(=O)Nc2ccc(F)cc2)cc1 (stereo not given),1.5,-2.6,-4.8,-11.0,11.0,·,·
CN(CC(=O)Nc1cccc(Cl)c1)S(=O)(=O)/C=C/c1ccccc1,0.3,·,·,·,·,·,·
CNC(=O)c1[nH]cnc1C(=O)Nc1ccc(OC)cc1,1.5,125.8*,0.3,-2.3,2.3,123.7*,26.5*
CCOc1ccc(NC(=S)NCCCn2ccnc2)cc1,0.0,1.1,-1.9,-41.7,41.7,·,·
COc1ccccc1-c1nc(C#N)c(N2CCCCCC2)o1,3.4,83.1*,-7.7,-8.3,8.3,79.0*,107.9*
O=[N+]([O-])c1cccc(C=NNc2ccc3ccccc3n2)c1O,-11.2,·,·,11.0,-11.0,·,·
COc1ccc(Br)cc1C(=O)Nc1ccc(O)cc1,0.7,42.0,-7.0,34.2,-34.2,·,·
COCCN(C(=S)Nc1ccc(OC)cc1)C1CCN(C(C)=O)CC1,0.4,1.6,-4.6,-5.9,5.9,·,·
Cc1ccc(S(=O)(=O)NCC(c2ccccc2)N2CCN(c3ccc(F)cc3)CC2)cc1 (stereo not given),0.8,·,-6.3,-21.2,21.2,·,·
CC(O)c1cccc(-c2ccc(CN3C[C@]4(CO)O[C@@H](CO)C[C@@H]4S3(=O)=O)cc2)c1 (stereo not given in full),-0.1,·,·,25.3,-25.3,·,·
Cc1cc(Nc2ccc(Cl)cc2)n2nnnc2n1,-1.4,143.3*,-7.7,18.0,-18.0,90.6*,13.8*
Nc1c(C(=O)Nc2ccc(Cl)cc2)oc2ccccc12,5.4,106.6*,6.2,27.2,-27.2,131.6*,60.4*
CN(C)CCCNC(=O)c1ccc(Oc2ccccc2)cc1,1.2,0.1,26.4,6.7,-6.7,·,·
O=C(COC(=O)c1ccco1)Nc1cccc(S(=O)(=O)N2CCCCC2)c1,2.7,4.3,-0.5,-7.6,7.6,·,·
Cc1ccc(N=Nc2c(O)[nH]c3ccc(F)cc23)cc1,4.8,113.9*,-10.6,-10.6,10.5,129.0*,21.7*
COc1cc(CNCCc2ccccc2)ccc1OCC(=O)NC(C)(C)C,-1.7,1.1,-6.3,-16.5,16.5,·,·
COc1cc(NC(=O)c2ccnn2C)c(OC)cc1Cl,1.2,129.2*,0.0,36.1,-36.1,135.2*,23.0*
SMILES,FXN GAA850 act,AHR act,JMJD2C inh,SR-BI DiI inh,SR-BI uptake up,AHR act confirm,PXR act counter
Cc1cc(C)c2c(N)c(-c3nnc(SCc4ccc(Cl)cc4)n3C)sc2n1,1.7,4.4,-4.0,-4.6,4.6,·,·
COc1ccc(-c2nc3n(c2C)Cc2ccccc2-3)cc1,3.4,80.1*,1.1,9.2,-9.2,149.0*,17.2*
COc1ccc(Cl)c(-c2cc(C(=O)NC(C)C)[nH]n2)c1,-0.2,·,·,·,·,·,·
COc1ccccc1NC(=O)CCCCCN1C(=O)c2cccc3cccc(c23)C1=O,-1.2,85.5*,-5.5,-14.6,14.6,-3.5,55.5*
N#CC1=C(N)Oc2n[nH]c(-c3ccc(F)cc3)c2C1c1ccncc1 (stereo not given),2.7,105.6*,-1.0,-18.8,18.8,103.5*,17.7*
Cc1cc(/C=C2/NC(=O)NC2=O)c(C)n1-c1ccccn1,3.4,136.6*,-17.8,-13.9,13.9,87.9*,22.6*
